Measured values as given in ChEMBL document CHEMBL1157767, “Phenylcinnamides as novel antimitotic agents” (J Med Chem, 2010).
Calls of active or inactive are those of the source. The rule behind the calls is not given here.

Experiments:
[1] = system: U-937; test: Cytotoxicity against human U937 cells after 72 hrs MTS assay; type: functional, cell-based; conditions: U-937, 72 h
Outline: (§1)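 Cells in RPMI-1640/10% FBS seeded at 1 × 10⁵ (U-937, HL-60) or 1.5 × 10⁵ (HL-60/VCR) cells/mL with compound from DMSO series, 10 concentrations 100 μM to 5 nM, five replicates; 72 h at 37 °C. MTS/PMS added until vehicle OD ≈1.5, A490. Internal positive and DMSO controls; IC50 by four-parameter logistic fit; SD from ≥3 experiments, or mean of two.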

[2] = system: HeLa; test: Cytotoxicity against human HeLa cells after 72 hrs SRB assay; type: functional, cell-based
Outline: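 HeLa cells (5 × 10⁴ cells/mL suspension) seeded with compound from DMSO dilution series, 10 concentrations 100 μM to 5 nM, five replicates each; 72 h at 37 °C, 5% CO₂. TCA fixation, sulforhodamine B staining, bound dye released in 10 mM Tris pH 10.5, A510. Plate positive and DMSO controls calibrate % death; IC50 from four-parameter logistic fit; SD from ≥3 experiments, or mean of two.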

[3] = system: HL-60; test: Cytotoxicity against human HL60 cells after 72 hrs MTS assay; type: functional, cell-based; conditions: HL-60, 72 h; outline: as §1
[4] = system: HL-60; test: Cytotoxicity against vincristine-resistant human HL60 cells after 72 hrs MTS assay; type: functional, cell-based; conditions: HL-60, 72 h; outline: as §1
[5] = system: HL-60; test: Selectivity ratio of IC50 for vincristine-resistant human HL60 cells to IC50 for human HL60 cells; type: functional
Outline: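 Ratio of MTS-assay IC50 (72 h) in P-gp-overexpressing, vincristine/colchicine-resistant HL-60/VCR over IC50 in parental HL-60.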

[6] = species: Bos taurus; test: Inhibition of bovine brain tubulin polymerization at 10 uM by turbidimetry
[7] = Inhibition of tubulin polymerization at 100 uM by turbidimetry
[8] = system: HeLa; test: Cell cycle arrest in human HeLa cells by accumulation of cells at M phase at 100 nM after 9 hrs by propidium iodide staining based flow cytometry; type: functional
Outline: (§2)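 HeLa synchronized in G1/S by double thymidine block, released by washing and plated in fresh medium with test agent (25 μM or 100 nM) or DMSO vehicle for 9 h at 37 °C. Cells fixed in 3% formaldehyde-PBS, permeabilized in cold MeOH, stained with mouse anti-phospho(Ser10) histone H3 then Alexa-Fluor 488 secondary, RNase A-treated, propidium iodide DNA stain. Dual-laser flow cytometry; PI marks G2/M, phospho-H3 marks M-phase.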

[9] = system: HeLa; test: Cell cycle arrest in human HeLa cells by accumulation of cells at G2 phase at 100 nM after 9 hrs by propidium iodide staining based flow cytometry; type: functional; outline: as §2
[10] = system: HeLa; test: Induction of mitotic arrest in human HeLa cells assessed as disruption of microtubule assembly at 25 uM after 6 hrs fluorescence confocal microscopy; type: functional, cell-based
Outline: (§3)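 HeLa on nitric acid-washed coverslips, treated at 70% confluency for 6 h with compound (25 μM) or DMSO (0.2% final). Glutaraldehyde fixation in BRB-80, Triton X-100 permeabilization, NaBH₄ reduction, goat-serum block, FITC anti-α-tubulin plus Alexa-Fluor 488 secondary, propidium iodide with RNase A; laser scanning confocal imaging, 63× oil objective.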

[11] = system: U-937; test: Cell cycle arrest in human U937 cells by accumulation of cells at G2/M phase at 25 uM after 9 hrs by propidium iodide staining based flow cytometry; type: functional
[12] = system: HeLa; test: Cell cycle arrest in human HeLa cells by accumulation of cells at G2/M phase at 25 uM after 9 hrs by M-phase fluorescence staining based flow cytometry; type: functional; outline: as §2
[13] = system: HeLa; test: Induction of mitotic arrest in human HeLa cells assessed as increase in number of cells with mitotic DNA by indirect immunofluorescence staining; type: functional, cell-based
[14] = system: HeLa; test: Induction of mitotic arrest in human HeLa cells assessed as mitotic index by indirect immunofluorescence staining (Rvb=2.2%); type: functional
[15] = system: HeLa; test: Induction of mitotic arrest in human HeLa cells assessed as chromosomal condensation at 25 uM after 6 hrs fluorescence confocal microscopy; type: functional, cell-based; outline: as §3
[16] = system: HeLa; test: Cell cycle arrest in human HeLa cells by accumulation of cells at G2/M phase at 25 uM after 9 hrs by propidium iodide staining based flow cytometry; type: functional; conditions: in the assay text read “M phase” for “G2/M phase”; outline: as §2

| Compound | IC50 [1] | IC50 [2] | other results |
| --- | --- | --- | --- |
| COc1cc(/C=C/C(=O)Nc2ccccc2)cc(OC)c1OC | > 50 µM | > 50 µM | – |
| C=CCOc1cccc(/C=C/C(=O)Nc2cc(OC)c(OC)c(OC)c2)c1 | 13.3 µM | 5.4 µM | – |
| COc1cc2c(cc1O)CC[C@@H]1[C@@H]2CC[C@]2(C)[C@@H](O)CC[C@@H]12 [2-METHOXYESTRADIOL] | – | – | IC50 [3]: 3.4 µM; IC50 [4]: 0.9 µM; Ratio IC50 [5]: 0.26 |
| COc1cccc(NC(=O)/C=C/c2cc(OC)c(OC)c(OC)c2)c1 | > 50 µM | – | – |
| COc1cc(NC(=O)/C=C/c2ccc(O)cc2)cc(OC)c1 | > 50 µM | > 50 µM | – |
| COc1cccc(CCC(=O)Nc2ccccc2OC)c1 | > 50 µM | > 50 µM | – |
| C#CCOc1cccc(/C=C/C(=O)Nc2cc(OC)c(OC)c(OC)c2)c1 | 6 µM | 2 µM | – |
| COc1cc(NC(=O)/C=C/c2ccc(O)cc2)cc(OC)c1OC | 32 µM | > 50 µM | – |
| COc1ccccc1/C=C/C(=O)Nc1cc(OC)c(OC)c(OC)c1 | 5.1 µM | 6.1 µM | – |
| COc1cc(NC(C)=O)cc(OC)c1OC | > 50 µM | > 50 µM | – |
| COc1ccccc1/C=C/C(=O)Nc1ccccc1OC | > 50 µM | 36.1 µM | – |
| COc1cccc(/C=C/C(=O)NCc2cc(OC)c(OC)c(OC)c2)c1 | > 50 µM | > 50 µM | – |
| COc1ccc(NC(=O)/C=C/c2cccc(OC)c2)cc1 | 18.1 µM | – | – |
| CC(=O)O[C@H]1C(=O)[C@@]2(C)[C@H]([C@H](OC(=O)c3ccccc3)[C@]3(O)C[C@H](OC(=O)[C@H](O)[C@@H](NC(=O)c4ccccc4)c4ccccc4)C(C)=C1C3(C)C)[C@]1(OC(C)=O)CO[C@@H]1C[C@@H]2O | – | – | inhibition [6]: inactive; inhibition [7]: Active |
| COC(=O)/C=C/c1cccc(OC)c1 | > 50 µM | > 50 µM | – |
| COc1cc(NC(=O)/C=C/c2cc(OC)c(OC)c(OC)c2)cc(OC)c1 | 9.7 µM | 38.9 µM | – |
| COc1cccc(/C=C/C(=O)Nc2c(C)cccc2C)c1 | > 50 µM | > 50 µM | – |

| Compound | IC50 [1] | IC50 [2] | other results |
| --- | --- | --- | --- |
| COc1cc2c(c(OC)c1OC)-c1ccc(OC)c(=O)cc1[C@@H](NC(C)=O)CC2 [COLCHICINE] | – | – | IC50 [3]: 0.053 µM; IC50 [4]: > 100 µM; Ratio IC50 [5]: >1000; Activity [8]: 59%; Activity [9]: 37% |
| COc1cccc(/C=C/C(=O)Nc2cc(OC)cc(OC)c2)c1 | > 50 µM | – | – |
| COc1cccc(CCC(=O)Nc2cc(OC)c(OC)c(OC)c2)c1 | – | > 50 µM | – |
| COc1cccc(/C=C/C(=O)Nc2cccc(OC)c2)c1 | > 50 µM | > 50 µM | – |
| COc1ccccc1NC(=O)/C=C/c1cccc(OC(F)(F)F)c1 | 40.4 µM | 9.8 µM | – |
| COc1cccc(/C=C/C(=O)Nc2ccccc2OC)c1 | > 50 µM | – | – |
| COc1cc(NC(=O)/C=C/c2ccccc2)cc(OC)c1OC | 45 µM | > 50 µM | – |
| COc1cccc(/C=C/C(=O)Nc2cc(C)cc(C)c2)c1 | > 50 µM | – | – |
| COc1ccccc1NC(=O)/C=C/c1cc(OC)c(OC)c(OC)c1 | > 50 µM | > 50 µM | – |
| COc1cc(NC(=O)/C=C/c2cccc(OC(F)(F)F)c2)cc(OC)c1OC | 13.2 µM | 4.4 µM | IC50 [3]: 13.2 µM; IC50 [4]: 13.1 µM; Ratio IC50 [5]: 0.99 |
| COc1cc(/C=C/C(=O)Nc2cc(OC)c(OC)c(OC)c2)cc(OC)c1OC | 15.3 µM | > 50 µM | – |
| COc1cc(NC(=O)/C=C/c2cccc(O)c2)cc(OC)c1OC | 56.7 µM | 18.7 µM | – |
| COc1ccc(NC(=O)/C=C/c2cc(OC)c(OC)c(OC)c2)cc1 | 22.4 µM | > 50 µM | – |
| COc1cc(NC(=O)/C=C/c2cccc(OCc3ccccc3)c2)cc(OC)c1OC | 1.8 µM | 2.1 µM | Activity [10]: Active; IC50 [3]: 5.6 µM; IC50 [4]: 5.5 µM; Ratio IC50 [5]: 0.98 |
| COc1cccc(/C=C/C(=O)Nc2cc(OC)c(OC)c(OC)c2)c1 | 3 µM | 11.3 µM | Activity [11]: Active; Activity [12]: Active; Activity [13]: Active; Activity [14]: 18.2%; Activity [10]: Active; Activity [15]: Active; inhibition [7]: Active; IC50 [3]: 3.1 µM; IC50 [4]: 11.6 µM; Ratio IC50 [5]: 3.74; Activity [16]: 49% |
| COc1cccc(/C=C/C(=O)Nc2ccc3c(c2)OCCO3)c1 | 15.9 µM | 20.1 µM | – |
| COc1cccc(/C=C/C(=O)Nc2ccccc2)c1 | > 50 µM | > 50 µM | – |
